In ChEMBL document CHEMBL1126019, “Synthesis, stability, and biological evaluation of water-soluble prodrugs of a new echinocandin lipopeptide. Discovery of a potential clinical agent for the treatment of systemic candidiasis and Pneumocystis carinii pneumonia (PCP)” (J Med Chem, 1992):

How the values were obtained:
Fungi [1] = assay: Minimum fungicidal concentration against Candida albicans MY 1028; type: functional, organism-based
Outline: (§1)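 Clinical isolates in yeast nitrogen base with 1% dextrose, inoculated with about 5×10^3 CFU per well. Drug was tested by 2-fold serial dilution from 128 to 0.06 µg/mL, with growth for 24 h at 35 °C. 1.5-µL aliquots were then spotted onto Sabouraud dextrose agar and incubated at 35 °C for 24 h. MFC was the lowest concentration giving fewer than five colonies per spot. Duplicate determinations.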

[2] = Inhibitory activity against glucan synthesis; type: functional
Fungi [3] = assay: Minimum fungicidal concentration against Candida albicans MY 1055; type: functional, organism-based; outline: as §1
Homo sapiens = organism: Homo sapiens; assay: Hemolytic potential was determined as the minimum lytic concentration against human red blood cells; type: functional, cell-based
Outline: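 Compounds were serially diluted in water containing 10% DMSO and added to whole human blood, then incubated 2 h at 37 °C. Red cell lysis was scored visually, and the lowest lytic concentration was recorded.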

Fungi [4] = assay: Minimum fungicidal concentration against Candida pseudotropicalis MY 1100; type: functional, organism-based
Outline: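 Clinical isolates were inoculated at about 5×10^3 CFU into yeast nitrogen base with 1% dextrose, with drug in 2-fold dilutions from 128 to 0.06 µg/mL, and grown 24 h at 35 °C. Then 1.5 µL aliquots were spotted on Sabouraud dextrose agar and held 24 h at 35 °C. MFC is the lowest concentration giving fewer than five colonies per spot, from duplicate determinations.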

Fungi [5] = assay: Minimum fungicidal concentration against Candida tropicalis MY 1012; type: functional, organism-based; outline: as §1
Rattus norvegicus = organism: Rattus norvegicus; assay: Minimum effect dose required to reduce the number of alveolor cyst load in rat Pneumocystis carinii pneumonia assay; type: functional
Outline: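 Immunosuppressed Sprague-Dawley rats with confirmed infection (5 per dose level) were dosed subcutaneously, 0.15 and 0.60 mg/kg twice daily for 4 days. On day 5, lungs were homogenized and cysts counted microscopically in a known amount of homogenate. MED90 is the dose giving ≥90% cyst reduction versus vehicle sham controls.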

Mus musculus = organism: Mus musculus; assay: Minimum effect dose required to reduce the number of colony forming units in per gram kidney of mice after being challenged, by tail vein injection, with 5 X l0e4 cells of Candida albicans (MY 1055); type: functional
Outline: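 DBA/2 mice (5 per dose level) were infected intravenously and dosed ip with vehicle sham or 1.5, 3.0 or 6.0 mg/kg twice daily for 4 days. On day 7 post-infection, kidneys were cultured on SDA (35 °C, 24 h) and CFU/g counted. MED99 is the dose giving ≥99% CFU/g reduction versus vehicle sham.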

Fungi [6] = assay: Minimum fungicidal concentration against Candida parapsilosis MY 1010; type: functional, organism-based; outline: as §1

| SMILES | Concentration (Fungi [1]) [µg/mL] | IC50 [2] [nM] | Concentration (Fungi [3]) [µg/mL] | Concentration (Homo sapiens) [µg/mL] | Concentration (Fungi [4]) [µg/mL] | Concentration (Fungi [5]) [µg/mL] | MED90 (Rattus norvegicus) [mg/kg] | MED99 (Mus musculus) [mg/kg] | Concentration (Fungi [6]) [µg/mL] |
| --- | --- | --- | --- | --- | --- | --- | --- | --- | --- |
| CCC(C)CC(C)CCCCCCCCC(=O)N[C@H]1C[C@@H](O)[C@@H](O)NC(=O)[C@@H]2[C@@H](O)CCN2C(=O)[C@H]([C@@H](O)CC(N)=O)NC(=O)[C@H]([C@H](O)[C@@H](O)c2ccc(OC(=O)CN)cc2)NC(=O)[C@@H]2C[C@@H](O)CN2C(=O)[C@H]([C@H](C)O)NC1=O (some centres not stated) | 1 | 50 | 0.5 | 100 | 2 | < 0.06 | – | – | – |
| CCC(C)CC(C)CCCCCCCCC(=O)N[C@H]1C[C@@H](O)[C@@H](O)NC(=O)[C@@H]2[C@@H](O)CCN2C(=O)[C@H]([C@@H](O)CC(N)=O)NC(=O)[C@H]([C@H](O)[C@@H](O)c2ccc(OC(=O)OCCN(C)C)cc2)NC(=O)[C@@H]2C[C@@H](O)CN2C(=O)[C@H]([C@@H](C)O)NC1=O.O=C(O)C(F)(F)F (some centres not stated) | – | – | – | – | – | – | 0.6 | 6 | – |
| CCC(C)CC(C)CCCCCCCCC(=O)N[C@H]1C[C@@H](O)[C@@H](O)NC(=O)[C@@H]2[C@@H](O)CCN2C(=O)[C@H]([C@@H](O)CC(N)=O)NC(=O)[C@H]([C@H](O)[C@@H](O)c2ccc(OC(=O)OCCN(C)C)cc2)NC(=O)[C@@H]2C[C@@H](O)CN2C(=O)[C@H]([C@H](C)O)NC1=O (some centres not stated) | 0.125 | 100 | 0.25 | 50 | 1 | 0.125 | – | – | 2 |
| CCC(C)CC(C)CCCCCCCCC(=O)N[C@H]1C[C@@H](O)[C@@H](O)NC(=O)[C@@H]2[C@@H](O)CCN2C(=O)[C@H]([C@@H](O)CC(N)=O)NC(=O)[C@H]([C@H](O)[C@@H](O)c2ccc(OC(=O)CCCC(=O)O)cc2)NC(=O)[C@@H]2C[C@@H](O)CN2C(=O)[C@H]([C@@H](C)O)NC1=O (some centres not stated) | – | – | – | – | – | – | 0.6 | 6 | – |
| CCC(C)CC(C)CCCCCCCCC(=O)N[C@H]1C[C@@H](O)[C@@H](O)NC(=O)[C@@H]2[C@@H](O)CCN2C(=O)[C@H]([C@@H](O)CC(N)=O)NC(=O)[C@H]([C@H](O)[C@@H](O)c2ccc(OC(=O)CCN)cc2)NC(=O)[C@@H]2C[C@@H](O)CN2C(=O)[C@H]([C@H](C)O)NC1=O (some centres not stated) | 1 | 200 | 1 | 100 | – | 0.5 | – | – | 16 |
| CCC(C)CC(C)CCCCCCCCC(=O)N[C@H]1C[C@@H](O)[C@@H](O)NC(=O)[C@@H]2[C@@H](O)CCN2C(=O)[C@H]([C@@H](O)CC(N)=O)NC(=O)[C@H]([C@H](O)[C@@H](O)c2ccc(OC(=O)NCCC(=O)O)cc2)NC(=O)[C@@H]2C[C@@H](O)CN2C(=O)[C@H]([C@H](C)O)NC1=O (some centres not stated) | 128 | > 10000 | 128 | > 400 | – | 128 | – | – | > 128 |
| CCC(C)CC(C)CCCCCCCCC(=O)N[C@H]1C[C@@H](O)[C@@H](O)NC(=O)[C@@H]2[C@@H](O)CCN2C(=O)[C@H]([C@@H](O)CC(N)=O)NC(=O)[C@H]([C@H](O)[C@@H](O)c2ccc(OC(=O)NCCC(=O)O)cc2)NC(=O)[C@@H]2C[C@@H](O)CN2C(=O)[C@H]([C@@H](C)O)NC1=O (some centres not stated) | – | – | – | – | – | – | > 0.6 | > 6 | – |
| CCC(C)CC(C)CCCCCCCCC(=O)N[C@H]1C[C@@H](O)[C@@H](O)NC(=O)[C@@H]2[C@@H](O)CCN2C(=O)[C@H]([C@@H](O)CC(N)=O)NC(=O)[C@H]([C@H](O)[C@@H](O)c2ccc(OC(=O)CCCC(=O)O)cc2)NC(=O)[C@@H]2C[C@@H](O)CN2C(=O)[C@H]([C@H](C)O)NC1=O (some centres not stated) | 0.5 | 1000 | 0.5 | > 400 | 2 | 0.5 | – | – | – |
| CCC(C)CC(C)CCCCCCCCC(=O)N[C@H]1C[C@@H](O)[C@@H](O)NC(=O)[C@@H]2[C@@H](O)CCN2C(=O)[C@H]([C@@H](O)CC(N)=O)NC(=O)[C@H]([C@H](O)[C@@H](O)c2ccc(OC(=O)NCC(=O)O)cc2)NC(=O)[C@@H]2C[C@@H](O)CN2C(=O)[C@H]([C@H](C)O)NC1=O (some centres not stated) | 4 | > 10000 | 4 | > 400 | 32 | 8 | – | – | – |
| CCC(C)CC(C)CCCCCCCCC(=O)N[C@H]1C[C@@H](O)[C@@H](O)NC(=O)[C@@H]2[C@@H](O)CCN2C(=O)[C@H]([C@@H](O)CC(N)=O)NC(=O)[C@H]([C@H](O)[C@@H](O)c2ccc(OC(=O)NCC(=O)O)cc2)NC(=O)[C@@H]2C[C@@H](O)CN2C(=O)[C@H]([C@@H](C)O)NC1=O (some centres not stated) | – | – | – | – | – | – | > 0.3 | > 6 | – |
| CCC(C)CC(C)CCCCCCCCC(=O)N[C@H]1C[C@@H](O)[C@@H](O)NC(=O)[C@@H]2[C@@H](O)CCN2C(=O)[C@H]([C@@H](O)CC(N)=O)NC(=O)[C@H]([C@H](O)[C@@H](O)c2ccc(OC(=O)N(C)CC(=O)O)cc2)NC(=O)[C@@H]2C[C@@H](O)CN2C(=O)[C@H]([C@@H](C)O)NC1=O (some centres not stated) | – | – | – | – | – | – | > 0.6 | > 6 | – |
| CCC(C)CC(C)CCCCCCCCC(=O)N[C@H]1C[C@@H](O)[C@@H](O)NC(=O)[C@@H]2[C@@H](O)CCN2C(=O)[C@H]([C@@H](O)CC(N)=O)NC(=O)[C@H]([C@H](O)[C@@H](O)c2ccc(OC(=O)CN)cc2)NC(=O)[C@@H]2C[C@@H](O)CN2C(=O)[C@H]([C@@H](C)O)NC1=O.Cl (some centres not stated) | – | – | – | – | – | – | 0.6 | 3 | – |
| CCC(C)CC(C)CCCCCCCCC(=O)N[C@H]1C[C@@H](O)[C@@H](O)NC(=O)[C@@H]2[C@@H](O)CCN2C(=O)[C@H]([C@@H](O)CC(N)=O)NC(=O)[C@H]([C@H](O)[C@@H](O)c2ccc(OC(=O)N(C)CC(=O)O)cc2)NC(=O)[C@@H]2C[C@@H](O)CN2C(=O)[C@H]([C@H](C)O)NC1=O (some centres not stated) | 2 | > 1000 | 2 | 25 | 8 | 1 | – | – | – |
| CCC(C)CC(C)CCCCCCCCC(=O)N[C@H]1C[C@@H](O)[C@@H](O)NC(=O)[C@@H]2[C@@H](O)CCN2C(=O)[C@H]([C@@H](O)CC(N)=O)NC(=O)[C@H]([C@H](O)[C@@H](O)c2ccc(O)cc2)NC(=O)[C@@H]2C[C@@H](O)CN2C(=O)[C@H]([C@@H](C)O)NC1=O (some centres not stated) | – | – | – | – | – | – | 0.15 | 3 | – |
| CCC(C)CC(C)CCCCCCCCC(=O)N[C@H]1C[C@@H](O)[C@@H](O)NC(=O)[C@@H]2[C@@H](O)CCN2C(=O)[C@H]([C@@H](O)CC(N)=O)NC(=O)[C@H]([C@H](O)[C@@H](O)c2ccc(OC(=O)NCCN(C)C)cc2)NC(=O)[C@@H]2C[C@@H](O)CN2C(=O)[C@H]([C@H](C)O)NC1=O (some centres not stated) | 1 | 1000 | 1 | 25 | 64 | 1 | – | – | – |
| CCC(C)CC(C)CCCCCCCCC(=O)N[C@H]1C[C@@H](O)[C@@H](O)NC(=O)[C@@H]2[C@@H](O)CCN2C(=O)[C@H]([C@@H](O)CC(N)=O)NC(=O)[C@H]([C@H](O)[C@@H](O)c2ccc(OC(=O)CCN)cc2)NC(=O)[C@@H]2C[C@@H](O)CN2C(=O)[C@H]([C@@H](C)O)NC1=O.Cl (some centres not stated) | – | – | – | – | – | – | 0.15 | 6 | – |
| CCC(C)CC(C)CCCCCCCCC(=O)N[C@H]1C[C@@H](O)[C@@H](O)NC(=O)[C@@H]2[C@@H](O)CCN2C(=O)[C@H]([C@@H](O)CC(N)=O)NC(=O)[C@H]([C@H](O)[C@@H](O)c2ccc(OC(=O)NCCN(C)C)cc2)NC(=O)[C@@H]2C[C@@H](O)CN2C(=O)[C@H]([C@@H](C)O)NC1=O.O=C(O)C(F)(F)F (some centres not stated) | – | – | – | – | – | – | 0.6 | 6 | – |
